Source: ChEMBL document CHEMBL1137121, “Oxamides as novel NR2B selective NMDA receptor antagonists” (Bioorg Med Chem Lett, 2004)
Activity calls are given as the source filed them. No cut-off for these calls is given here.

How the values were obtained:
[1] = tested on: Mus musculus; assay: In vivo analgesic activity was tested using formalin test in mouse upon p.o. administration; assay type: functional; details: po
How it was run: (§1)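 Mice were pretreated orally with the compound suspended in 5% Tween-80, then given formalin into the hindpaw. Licking was counted 20–25 min after the formalin injection. Percentage inhibition was calculated for each dose, and the dose giving a half-maximal effect (ED50) was determined.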

[2] = target: Glutamate [NMDA] receptor; assay: Inhibition of [3H]-Ro-25-6981 binding to NMDA receptor; assay type: protein-complex assay
[3] = target: Glutamate NMDA receptor; GRIN1/GRIN2B (Homo sapiens, UniProt Q05586+Q13224); assay: Inhibition of NMDA-evoked increased intracellular [Ca2+] in cells expressing NR1/NR2B receptor; assay type: cell-based
Sequence of Glutamate NMDA receptor; GRIN1/GRIN2B (Q13224 whole entry, other chains not shown): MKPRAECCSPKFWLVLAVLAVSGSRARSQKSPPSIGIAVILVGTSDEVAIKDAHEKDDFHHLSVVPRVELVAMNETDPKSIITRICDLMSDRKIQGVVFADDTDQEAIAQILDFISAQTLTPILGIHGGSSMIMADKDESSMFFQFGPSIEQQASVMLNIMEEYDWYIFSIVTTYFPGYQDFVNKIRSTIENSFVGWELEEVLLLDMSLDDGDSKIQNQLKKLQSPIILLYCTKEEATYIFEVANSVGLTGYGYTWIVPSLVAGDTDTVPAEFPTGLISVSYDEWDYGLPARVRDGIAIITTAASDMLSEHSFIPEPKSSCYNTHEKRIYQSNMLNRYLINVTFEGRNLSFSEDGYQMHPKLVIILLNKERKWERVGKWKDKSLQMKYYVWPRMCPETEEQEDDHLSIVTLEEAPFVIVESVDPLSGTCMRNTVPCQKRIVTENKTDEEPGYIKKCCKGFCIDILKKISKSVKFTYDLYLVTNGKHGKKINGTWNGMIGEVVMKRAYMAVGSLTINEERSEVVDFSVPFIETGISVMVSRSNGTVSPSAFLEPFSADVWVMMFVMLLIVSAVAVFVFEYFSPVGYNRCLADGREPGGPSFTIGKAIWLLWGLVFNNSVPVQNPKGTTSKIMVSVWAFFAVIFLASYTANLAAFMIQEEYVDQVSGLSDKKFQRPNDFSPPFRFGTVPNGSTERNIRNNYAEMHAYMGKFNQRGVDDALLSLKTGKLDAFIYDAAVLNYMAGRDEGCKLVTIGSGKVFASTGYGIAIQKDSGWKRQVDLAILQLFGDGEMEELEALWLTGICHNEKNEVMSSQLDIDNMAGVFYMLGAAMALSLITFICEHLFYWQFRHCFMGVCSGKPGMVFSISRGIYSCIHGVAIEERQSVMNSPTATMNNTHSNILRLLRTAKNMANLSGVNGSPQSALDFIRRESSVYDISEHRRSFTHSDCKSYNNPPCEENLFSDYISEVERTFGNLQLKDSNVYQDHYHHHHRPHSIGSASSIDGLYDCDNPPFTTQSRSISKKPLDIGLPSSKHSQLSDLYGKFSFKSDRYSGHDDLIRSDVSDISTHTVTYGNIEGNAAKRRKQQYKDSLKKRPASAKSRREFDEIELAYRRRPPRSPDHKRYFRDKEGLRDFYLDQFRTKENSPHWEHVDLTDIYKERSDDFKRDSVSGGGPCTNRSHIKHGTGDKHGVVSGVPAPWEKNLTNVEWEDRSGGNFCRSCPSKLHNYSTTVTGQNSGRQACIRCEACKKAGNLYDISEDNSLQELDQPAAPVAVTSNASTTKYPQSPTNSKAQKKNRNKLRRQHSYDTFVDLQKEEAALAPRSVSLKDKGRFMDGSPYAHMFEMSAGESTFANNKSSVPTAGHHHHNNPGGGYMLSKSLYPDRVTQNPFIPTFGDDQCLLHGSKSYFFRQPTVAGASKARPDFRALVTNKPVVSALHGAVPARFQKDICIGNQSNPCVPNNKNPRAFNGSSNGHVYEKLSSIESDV

[4] = tested on: Mus musculus; assay: In vivo analgesic activity was tested using formalin test in mouse upon p.o. administration; IA is inactive; assay type: functional, organism-based; how it was run: as §1
[5] = tested on: Mus musculus; assay: In vivo analgesic activity was tested using formalin test in mouse upon i.p. administration; assay type: functional; details: ip
How it was run: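 Mice were pretreated intraperitoneally before formalin injection into the hindpaw. Licking behaviour was counted 20–25 min after the formalin injection. Percentage inhibition was calculated per dose, and the ED50 (the dose producing a half-maximal effect) was derived.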

[6] = tested on: Mus musculus; assay: In vivo analgesic activity was tested using formalin test in mouse upon s.c. administration; assay type: functional; details: sc

Structure (SMILES)	ED50 [1] [mg/kg]	IC50 [2] [nM]	IC50 [3] [nM]	ED50 [4]	ED50 [5] [mg/kg]	ED50 [6] [mg/kg]
Cc1ccc(CC2CCN(C(=O)C(=O)Nc3ccc4c(c3)OCC(=O)N4)CC2)cc1	10	17	18	–	–	–
O=C(Nc1ccc2[nH]c(=O)[nH]c2c1)C(=O)N1CCC(Cc2ccccc2)CC1	14	4	6	–	–	–
O=C(Nc1ccc2[nH]c(=O)oc2c1)C(=O)N1CCC(Cc2ccc(F)cc2)CC1 [RADIPRODIL]	7.7	6	4	–	–	–
Cc1ccc(CC2(O)CCN(CCOc3ccc(O)cc3)CC2)cc1	–	–	5	inactive	5.9	–
C[C@@H](CN1CCC(Cc2ccccc2)CC1)[C@@H](O)c1ccc(O)cc1	–	–	–	inactive	5.1	–
C[C@@H]([C@@H](O)c1ccc(O)cc1)N1CCC(O)(c2ccccc2)CC1 [TRAXOPRODIL]	> 20	–	–	–	–	> 20
O=C(CCN1CCC(Cc2ccc(F)cc2)CC1)c1ccc2nc(O)oc2c1	3.7	8	48	–	–	–
O=C(Nc1ccc2[nH]c(=O)sc2c1)C(=O)N1CCC(Cc2ccccc2)CC1	0.4	17	9	–	–	–
O=C(Nc1ccc2[nH]c(=O)[nH]c2c1)C(=O)N1CCC(Cc2ccc(F)cc2)CC1	> 20	5	2	–	–	–
O=C(Nc1ccc2[nH]c(=O)[nH]c2c1)C(=O)N1CCC(Oc2ccc(Cl)cc2)CC1	> 20	26	8	–	–	–
O=c1[nH]c2ccc([S+]([O-])CCN3CCC(Cc4ccc(F)cc4)CC3)cc2o1 (configuration not stated) [BESONPRODIL]	2.4	–	–	–	–	–
O=C(Nc1ccc2[nH]c(=O)oc2c1)C(=O)N1CCC(Oc2ccc(Cl)cc2)CC1	4.4	40	7	–	–	–
O=C(Nc1ccc(O)cc1)C(=O)N1CCC(Cc2ccccc2)CC1	9.4	16	31	–	–	–
O=C(Nc1ccc2[nH]c(=O)oc2c1)C(=O)N1CCC(Cc2ccccc2)CC1	0.9	8	3	–	–	–
O=C(c1cc2cc(O)ccc2[nH]1)N1CCC(Cc2ccccc2)CC1	1.4	–	42	–	–	–
Cc1ccc(CC2CCN(C(=O)C(=O)Nc3ccc4c(c3)CC(=O)N4)CC2)cc1	0.5	54	15	–	–	–
O=C1Nc2ccc(NC(=O)C(=O)N3CCC(Cc4ccccc4)CC3)cc2CO1	< 0.1	139	29	–	–	–
Cc1ccc(OC2CCN(C(=O)C(=O)Nc3ccc4nc(S)[nH]c4c3)CC2)cc1	> 20	131	10	–	–	–
Cc1ccc(OC2CCN(C(=O)C(=O)Nc3ccc4[nH]c(=O)sc4c3)CC2)cc1	0.2	17	8	–	–	–
